Source: ChEMBL document CHEMBL2331250, “Synthesis of an MIF-1 analogue containing enantiopure (S)-α-trifluoromethyl-proline and biological evaluation on nociception” (Eur J Med Chem, 2013)
Activity calls are given as the source filed them. Residues, ends and D or L forms follow the SMILES beside them.

Columns and labels:
Format in all cases: functional, organism-based
[1] = test system: Rattus norvegicus; assay: Analgesic activity in Wistar rats assessed as increase in latency of response to pain at 1 mg/kg, ip treated 20 mins after 1 mg/kg, ip NO donor, L-arginine challenge measured after 15 to 45 mins by hot plate test
Procedure, shortened: (§1)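 Male Wistar rats (180–200 g), 12 h light/dark cycle, food and water ad libitum, tested 09.00–12.00, five rats per group. Peptide given i.p. in sterile 0.9% saline. Pretreatment agents (naloxone or L-Arg at 1 mg/kg, L-NAME at 10 mg/kg, i.p.) were given 20 min before the peptide. Readings began 15 min after peptide injection. Hot plate at 55 ± 0.5 °C; latency measured to first paw licking or jump; 30 s cut-off. Mean ± S.E.M., ANOVA, P < 0.05.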

[2] = test system: Rattus norvegicus; assay: Analgesic activity in Wistar rats assessed as increase in latency of response to pain at 1 mg/kg, ip treated 20 mins after 10 mg/kg, ip NOS inhibitor, L-NAME challenge measured after 15 to 45 mins by hot plate test; procedure, shortened: as §1
[3] = test system: Rattus norvegicus; assay: Analgesic activity in Wistar rats assessed as increase in mechanical nociceptive threshold at 1 mg/kg, ip treated 20 mins after 1 mg/kg, ip NO donor, L-arginine challenge measured after 15 to 45 mins by paw pressure test
Procedure, shortened: (§2)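 Male Wistar rats (180–200 g), five per group, tested 09.00–12.00. Peptide given i.p. in sterile 0.9% saline. Pretreatment agents (naloxone or L-Arg at 1 mg/kg, L-NAME at 10 mg/kg, i.p.) were given 20 min before the peptide. Readings began 15 min after peptide injection. Randall-Selitto analgesimeter applied pressure to the hind paw; threshold was the pressure (g) eliciting squeak or struggle; 500 g cut-off. Mean ± S.E.M., ANOVA.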

[4] = test system: Rattus norvegicus; assay: Analgesic activity in Wistar rats assessed as increase in mechanical nociceptive threshold at 1 mg/kg, ip treated 20 mins after 10 mg/kg, ip NOS inhibitor, L-NAME challenge measured after 15 to 45 mins by paw pressure test; procedure, shortened: as §2
[5] = test system: Rattus norvegicus; assay: Analgesic activity in Wistar rats assessed as increase in latency of response to pain at 1 mg/kg, ip treated 20 mins after 1 mg/kg, ip […] opiate receptor antagonist, naloxone challenge measured after 15 to 30 mins by hot plate test; procedure, shortened: as §1
[6] = test system: Rattus norvegicus; assay: Analgesic activity in Wistar rats assessed as increase in mechanical nociceptive threshold at 1 mg/kg, ip treated 20 mins after 1 mg/kg, ip […] opiate receptor antagonist, naloxone challenge measured after 15 to 30 mins by paw pressure test; procedure, shortened: as §2
[7] = test system: Rattus norvegicus; assay: Analgesic activity in Wistar rats assessed as increase in latency of response to pain at 1 mg/kg, ip measured after 15 to 45 mins by hot plate test; parameters: dose 1 mg/kg; procedure, shortened: as §1
[8] = test system: Rattus norvegicus; assay: Analgesic activity in Wistar rats assessed as increase in mechanical nociceptive threshold at 1 mg/kg, ip measured after 15 to 30 mins by paw pressure test; parameters: dose 1 mg/kg; procedure, shortened: as §2
[9] = test system: Rattus norvegicus; assay: Analgesic activity in Wistar rats assessed as increase in latency of response to pain at 1 mg/kg, ip measured after 15 mins by hot plate test; parameters: dose 1 mg/kg; procedure, shortened: as §1
[10] = test system: Rattus norvegicus; assay: Analgesic activity in Wistar rats assessed as increase in mechanical nociceptive threshold at 1 mg/kg, ip measured after 15 mins by paw pressure test; parameters: dose 1 mg/kg; procedure, shortened: as §2

Row | Compound | Activity [1] | Activity [2] | Activity [3] | Activity [4] | Activity [5] | Activity [6] | Activity [7] | Activity [8] | Activity [9] | Activity [10]
1 | CC(C)C[C@H](NC(=O)[C@]1(C(F)(F)F)CCCN1)C(=O)NCC(N)=O | inactive | inactive | inactive | inactive | inactive | inactive | inactive | Active |  | 
2 | CC(C)C[C@H](NC(=O)[C@@H]1CCCN1)C(=O)NCC(N)=O (H-Pro-Leu-Gly-NH2) | inactive | inactive | inactive | inactive | inactive | inactive |  |  | Active | inactive
